# Compound activity deposited in PubChem by Johns Hopkins Ion Channel Center.
# MrgX1 PAM = allosterically activates human MrgX1 receptor signaling; B-score at 10 µM; 0.63% of 310,000 active; Q96LB2; MrgX1-HEK293, Fluo-4 calcium flux, FDSS; hits give high values;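 active means plate-corrected calcium response at least 3 library SD above typical, normal starting fluorescence, not activating the receptor alone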;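 further: compound read alongside a low EC10 to EC30 dose of BAM8-22 agonist; peak minus trough fluorescence over baseline measured at the second addition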
# RGS4 act = RGS4 potentiation or activation. HEK293 M3R/inducible RGS4, carbachol calcium flux Fluo4; hits give low values. B-score at 10 µM. 0.92% of 310,000 active;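 active means B-score of the integrated calcium signal more than 4 SD below the library mean, with starting fluorescence not abnormally high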;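 further: negative B-score means reduced calcium response which marks RGS4 activation or potentiation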
#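 Also added: carbachol at ECmax as muscarinic agonist stimulus; Assay system: HEK293 cells with stable M3R and inducible RGS4; Timing: overnight RGS4 induction, 30 min dye load 37 °C, 20 min compound RT; Measured by: Fluo4-AM (2 µM) calcium-flux fluorescence, kinetic read.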
# MrgX1 antagonist = human MrgX1 receptor antagonism, primary screen; MRGX1-HEK293 calcium flux, Fluo-4, BAM8-22 antagonism; hits give low values; B-score at 10 µM; 1.3% of 310,000 active; AID 588676;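 active means calcium-response B-score plate-corrected more than 3 library SD below zero, starting fluorescence within 5 deviations, no agonist response on first addition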;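 further: peak minus trough fluorescence over baseline after final BAM8-22 challenge near maximal dose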
# MrgX1 ag = activates human MrgX1 receptor signaling; B-score at 10 µM; Q96LB2; MrgX1-HEK293 cells, Fluo-4 calcium fluorescence, agonist mode; hits give high values; AID 588627; 0.44% of 310,000 active;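 active means calcium response B-score plate-corrected fluorescence ratio at least 3 library SD, with starting fluorescence B-score inside 5 SD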
#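 Assay system: MrgX1-expressing HEK293 cells / Amount: fifteen thousand cells per well / Doses: test compound in the initial addition of three / Timing: cells plated overnight, dye loaded 0.5 h 37 °C, 0.5 h room temperature / Technique: kinetic calcium dye fluorescence, Fluo-4 NW / Control set: positive and negative controls per plate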
# RGS4 block = human RGS4 inhibition | P49798 | HEK293 M3R/RGS4 inducible, Fluo-4 calcium flux; hits give high values; triggered by carbachol at its EC20 | B-score at 10 µM | 0.45% of 310,000 active | AID 463165;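 active means B-score, a plate-corrected calcium signal, over three deviations above library mean, with baseline fluorescence within five deviations of library mean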;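 further: RGS4 expression induced by doxycycline in cells with stable M3 receptor; B-score is computed from the integrated fluorescence ratio over baseline after carbachol; higher B-score means a larger calcium signal and so more RGS4 inhibition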
# Target sequence (P49798 whole entry, looked up): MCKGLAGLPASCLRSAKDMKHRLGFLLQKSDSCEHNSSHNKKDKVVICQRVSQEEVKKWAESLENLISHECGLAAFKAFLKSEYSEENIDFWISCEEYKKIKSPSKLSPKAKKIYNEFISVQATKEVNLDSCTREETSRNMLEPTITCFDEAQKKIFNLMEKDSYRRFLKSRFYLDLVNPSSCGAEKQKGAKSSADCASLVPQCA
# * = called active by the depositor; i = inactive; . = no result given. A selection: hits, their analogues and other compounds. The true share with any hit is near 3.5%.
SMILES,MrgX1 PAM,RGS4 act,MrgX1 antagonist,MrgX1 ag,RGS4 block
O=C(Nc1ccc(-c2ccccc2)cc1)c1ccccc1,i,i,i,i,i
CCCOC(=O)c1ccc(Oc2cn[nH]c2-c2ccc(OC)cc2O)cc1,i,-7.53*,i,i,i
CCCC(C)NC(=O)c1cc(C(=O)OC)cc([N+](=O)[O-])c1 (configuration not stated),i,i,-5.18*,i,i
CCCNC(=O)Cn1c(=O)/c(=C\c2ccc(-c3ccc([N+](=O)[O-])cc3)o2)s/c1=C\C(=O)C(C)(C)C,i,i,-9.51*,i,i
CCCCC1(C)OC(=O)C(=Cc2ccc(N(C)C)cc2)C(=O)O1 (configuration not stated),i,i,i,29.4*,i
C=CCNc1nc(Nc2ccc(-c3nc4ccccc4o3)cc2)nc(N2CCOCC2)n1,i,-7.11*,i,i,i
CCOC(=O)N/N=C1\CCc2ccccc21,i,i,i,i,i
c1ccc(-c2nc3ccccc3[nH]2)nc1,i,i,i,i,i
COC(=O)c1sc(-c2ccc(Cl)cc2)cc1NC(=O)c1ccccc1C(=O)O,i,i,i,i,i
O=S(=O)(c1cccc(-c2csc(N/N=C/c3ccco3)n2)c1)N1CCOCC1,i,-8.61*,i,i,i
O=C1OC[C@H](Cc2ccc3c(c2)OCO3)/C1=C\c1ccc2c(c1)OCO2,i,i,-4.59*,i,i
COc1cccc(N2CCc3c(C)nc4ccc(Cl)cc4c32)c1,i,-7.48*,i,i,i
CCOC(=O)NC(=O)/C(C#N)=C/c1ccc(N(C)C)cc1,i,i,i,54*,i
O=C(Nc1cccc(C(=O)N2CCOCC2)c1)c1ccccc1Br,i,i,i,i,i
COc1ccc(OC)c(/C=C2/Sc3ccccc3C2=O)c1,8.69*,i,i,i,i
CCNc1nc(NCC)nc(SCCOC(=O)Nc2ccccc2)n1,7.69*,i,i,i,i
Cc1ccc(C(=O)NC(=S)Nc2ccc(CN3CCOCC3)cc2)cc1,i,i,i,i,i
COc1ccc(-c2nc3ccccc3nc2-c2ccc(OC)cc2)cc1,i,-7.03*,i,i,i
O=S(=O)(c1ccc(Cl)cc1)c1cnc2ccccc2n1,i,i,i,i,i
C=CCn1c(-c2ccc(OC)c(OC)c2)n[nH]c1=S,i,i,i,i,i
CCC1S/C(=N/N=C/c2ccco2)N(Cc2ccc(F)cc2)C1=O (configuration not stated),i,i,i,i,i
O=C(N/N=C\c1cn[nH]c1-c1ccc(Cl)cc1)c1cccs1,i,i,i,i,i
Cc1nc(NC(=O)/C=C/c2ccc(Cl)cc2Cl)sc1C(=O)N(C)C,i,i,i,i,i
COc1ccc(OCC(O)Cn2cnc(-c3ccc(Br)cc3)c2)cc1 (configuration not stated),i,i,i,i,i
CC(=O)Nc1ccc(S(=O)(=O)NCCC(=O)OCc2csc(CC(=O)Nc3ccccc3C)n2)cc1,i,i,-4.54*,i,i
Cc1ccc2c(c1)N(C)/C(=C/c1cccc[n+]1CCO)S2,i,-7.35*,i,i,i
O=C(COc1ccc(Cl)cc1)NCc1nnc(SCC(=O)NCc2ccc3c(c2)OCO3)o1,i,i,i,i,i
Cc1cc(C)c2oc(C(=O)NCCc3ccc(S(N)(=O)=O)cc3)cc(=O)c2c1,i,i,i,i,i
CCOc1ccc(Nc2nc3c(c(=O)[nH]2)CCCC3)cc1,i,i,i,i,i
Cc1ccc(S(=O)(=O)NC(C(=O)N2CCOCCOCCOCC2)c2ccccc2)cc1 (configuration not stated),i,i,i,i,i
